Experimental data as given in ChEMBL document CHEMBL3576776, “3-Nitroasterric Acid Derivatives from an Antarctic Sponge-Derived Pseudogymnoascus sp. Fungus” (2015).

Key:
Format in all cases: functional
Pseudomonas aeruginosa = assay: Antibacterial activity against Pseudomonas aeruginosa PAO1
Method in brief: (§1)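 Compounds serially diluted twofold in DMSO to give 10 concentrations starting at 64 μg/mL; bacterial and fungal strains exposed by previously described methods. MIC taken as lowest concentration inhibiting ≥95% of growth after overnight incubation. Data processed to give MIC; assay robustness RZ′ factor 0.89–0.97 across experiments.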

Candida albicans [1] = assay: Antifungal activity against Candida albicans MY1055; method in brief: as §1
Staphylococcus aureus [2] = assay: Antibacterial activity against methicillin-sensitive Staphylococcus aureus EPI167
Method in brief: (§2)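 Compounds twofold serially diluted in DMSO, 10 concentrations starting at 64 μg/mL. Growth inhibition read after overnight incubation. MIC taken as the lowest concentration inhibiting ≥95% of growth. Assay robustness RZ′ factor 0.89–0.97.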

Aspergillus fumigatus = assay: Antifungal activity against Aspergillus fumigatus ATCC46645; method in brief: as §1
Escherichia coli = assay: Antibacterial activity against Escherichia coli MB2884; method in brief: as §1
Candida albicans [3] = assay: Antifungal activity against Candida albicans ATCC64124; method in brief: as §1
Acinetobacter baumannii = assay: Antibacterial activity against Acinetobacter baumannii CL 5973; method in brief: as §1
Staphylococcus aureus [4] = assay: Antibacterial activity against methicillin-resistant Staphylococcus aureus MB5393; method in brief: as §2

Measured: MIC95

COC(=O)c1c(Oc2cc(C)cc(O)c2C(=O)OCC(C)C(=O)OC)c(OC)cc(O)c1[N+](=O)[O-] (configuration not stated)
> 64 µg/mL: all assays above

COC(=O)c1c(Oc2cc(C)cc(O)c2C(=O)OC(C)C(=O)O)c(OC)cc(O)c1[N+](=O)[O-] (configuration not stated)
> 64 µg/mL: all assays above

COC(=O)c1c(Oc2cc(C)cc(O)c2C(=O)O)c(OC)cc(O)c1[N+](=O)[O-]
> 64 µg/mL: all assays above

COC(=O)c1c(Oc2cc(C)cc(O)c2C(=O)OCC(C)C(=O)O)c(OC)cc(O)c1[N+](=O)[O-] (configuration not stated)
> 64 µg/mL: all assays above
